Several values for one entry are separate records, joined by “and”; a condition that tells them apart may be missing. Equal entries are not always repeated. Bounds are passed on as bounds.

Consider four compounds from article PMC6904836 (International Journal for Parasitology: Drugs and Drug …, 2019).

For data set [1], the system named is L. major (MHOM/IL/SU73/WR779). The data set is described as follows: Luciferase amastigote macrophage assay in RAW 264.7. The conditions noted are these: Leishmania major, RAW264.7, 96 h, read-out: EC50 L. major. The class given is cell-based. The procedure, abridged:
(§1)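 RAW 264.7 macrophages (10,000/well) were incubated 24 h at 37 °C/5% CO2, then infected with luciferase-transfected promastigotes in DMEM + 10% HiFBS. Promastigotes were maintained in Schneider's + 20% HiFBS at 22 °C. Compounds (DMSO stock 11.5 mM) ran from 10 μg/ml in 1:2 dilutions, 0.2% DMSO final, for 96 h at 37 °C. D-luciferin was added at 150 μg/mL final for 30 min before the luminescence read. Amphotericin B control was run in octuplicate.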

In data set [2] the test system is L. guyanensis (MHOM/GY/06/PAB-3985-WR-2853/A Chan). The description is as above. As to conditions: Leishmania guyanensis, RAW264.7, 96 h, read-out: EC50 L. guyanensis. The class given is cell-based. The procedure, abridged:
as §1

The test system of data set [3] is L. tropica (MHOM/SU/74/K-27 WR-2995). As to the kind of experiment: Luciferase amastigote macrophage assay in RAW 264.7. The class given is cell-based. As to conditions: Leishmania tropica, RAW264.7, 96 h, read-out: EC50 L. tropica.
Data set [4] relates to L. major (NIH173 (MHOM/IR/-/173)). As to the kind of experiment: Lesion cure model, BALB/c mice infected with luciferase-expressing L. major. The class given is in vivo. The conditions noted are these: BID; for bioluminescence signal (parasite load) at the infection site: vs vehicle control.
For data set [5] the following is noted: pH7.4; ref DNDi unpublished data; cited from earlier work.
Data set [6] has as its system L. major (MHOM/SA/85/JISH118). As to the kind of experiment: L. major - BALB/c mouse model of CL. As to conditions: for % reduction Lesion size / % reduction Parasite load: n = 5. The class given is in vivo, BALB/c mice.
A further data set is described as follows: in vitro. The conditions noted are these: human.
[7] abbreviates: study 1, 50 mg/kg PO, 5 days, day 11 post end of treatment.
[8] abbreviates: study 2, 50 mg/kg PO, 10 days, day 11 post end of treatment.
Setting [9] is: study 2, 50 mg/kg PO, 10 days, day 80.
Where [10] appears, read: 50 mg/kg/day, compared to the untreated control.

Usually EC50 stands for the concentration that produces a half-maximal response. Consider `C[C@@H]1[C@H](O)[C@@H](C)/C=C/C=C/C=C/C=C/C=C/C=C/C=C/[C@H](O[C@@H]2O[C@H](C)[C@@H](O)[C@H](N)[C@@H]2O)C[C@@H]2O[C@](O)(C[C@@H](O)C[C@@H](O)[C@H](O)CC[C@@H](O)C[C@@H](O)CC(=O)O[C@H]1C)C[C@H](O)[C@H]2C(=O)O` [Amphotericin B, amphotericin B deoxycholate, reference compound], for which the EC50 came to 30 nM in data set [1], 30 nM in data set [2] and 10 nM in data set [3].

In the case of `O=[N+]([O-])c1cn2c(n1)O[C@@H](COc1ccc(-c3ccc(F)cc3)nc1)CC2` [DNDI-0690], in data set [4] (study 1, 25 mg/kg PO, 10 days, day 11 post end of treatment), the “lesion size reduction vs respective vehicle control” value came to 89.8%. Also, the “bioluminescence signal (parasite load) at the infection site” value in data set [4] (study 1, 25 mg/kg PO, 10 days) is “significantly reduce”. Besides, the EC50 in data set [1] is 340 nM; in data set [2] it was 850 nM.

Turning to `Cc1c(C(=O)Nc2ccc3c(c2)B(O)OC3)nnn1-c1ccccn1` [DNDI-6148], the “lesion size reduction vs respective vehicle control” value in data set [4] (setting [7]) is listed as 93.2%. For the same compound, in data set [4] (setting [7]), the “mice clear of any detectable infection” value is reported as 1/5. Moreover, in data set [4] (study 1, 50 mg/kg PO, 5 days), the “bioluminescence signal (parasite load) at the infection site” value is “significantly reduce”. Besides, the “mice cured (no visible lesion), no detectable parasite load by bioluminescence” value in data set [4] (setting [8]) is reported as 3/6. The “overall lesion size reduction compared to the average VC lesion size” value in data set [4] (setting [8]) was 99.3%. Further, the “mice cured, no detectable parasite load” value in data set [4] (study 2, 50 mg/kg PO, 10 days, day 18 post end of treatment) is 6/6. The “mice that had developed papules” value in data set [4] (study 2, 50 mg/kg PO, 10 days, day 61 post end of treatment) is 0/5; in data set [4] (study 2, 50 mg/kg PO, 10 days, day 74 post end of treatment) it was 1/5. The compound further yielded an average lesion size in data set [4] (setting [9]) of 1.98 mm^2. In addition, the “mice that had developed lesions” value in data set [4] (setting [9]) is given as 1/5. The “distribution coefficient (log D), DNDi data” value in data set [5] was 1.92. Further, the EC50 in data set [1] came to 70 nM; in data set [2] it was 50 nM; in data set [3], 240 nM; in the data set “in vitro” it was 181 µM. Further, the “lesion size reduction” value in data set [6] (setting [10]) is “no visible nodule”. Besides, the “reduction of the parasite load as measured by qPCR” value in data set [6] (setting [10]) was approximately 2 log-fold. The “% reduction Lesion size” value in data set [6] (Oral, 12.5 mg/kg, BID, 10 days) was 66.7%; in data set [6] (Oral, 25 mg/kg, BID, 10 days) it was 85.4%; in data set [6] (Oral, 50 mg/kg, BID, 5 days) it was 43.2%; in data set [6] (Oral, 50 mg/kg, BID, 10 days), 100.0% and 75.7% and 91.9%; in data set [6] (Oral, 50 mg/kg, QD, 10 days), 100.0%. Moreover, the “% reduction Parasite load” value was 92.35% in data set [6] (Oral, 12.5 mg/kg, BID, 10 days, qPCR day 11); 98.49% in data set [6] (Oral, 25 mg/kg, BID, 10 days, qPCR day 11); 100.00% in data set [6] (Oral, 50 mg/kg, BID, 5 days, qPCR); 99.56% and 100.00% and 98.41% in data set [6] (Oral, 50 mg/kg, BID, 10 days, qPCR day 11, 50 mg/kg); 97.73% in data set [6] (Oral, 50 mg/kg, QD, 10 days, qPCR day 11); 71.49% and 99.68% in data set [6] (Topical, Sat sol in PG-EtOH (1:1), 50 μl BID, 10 days, qPCR day 11).

On to `O=[N+]([O-])c1cn2c(n1)OC[C@H](Oc1ccc(OC(F)(F)F)cc1)C2` [DNDI-8219, (6 R)-2-Nitro-6-[4-(trifluoromethoxy)phenoxy]-6,7-dihydro-5 H-imidazo[2,1-b][1,3]oxazine], for which the EC50 in data set [1] was 30 nM; in data set [2], 380 nM; in data set [3], 1200 nM; in the data set “in vitro”, more than 200 µM.
